Calls of active or inactive are those of the source. The rule behind the calls is not given here.

As usually defined, the GI50 is the concentration giving 50% growth inhibition.

G1/S-specific cyclin-D1 (Homo sapiens), sequence (P24385 whole entry): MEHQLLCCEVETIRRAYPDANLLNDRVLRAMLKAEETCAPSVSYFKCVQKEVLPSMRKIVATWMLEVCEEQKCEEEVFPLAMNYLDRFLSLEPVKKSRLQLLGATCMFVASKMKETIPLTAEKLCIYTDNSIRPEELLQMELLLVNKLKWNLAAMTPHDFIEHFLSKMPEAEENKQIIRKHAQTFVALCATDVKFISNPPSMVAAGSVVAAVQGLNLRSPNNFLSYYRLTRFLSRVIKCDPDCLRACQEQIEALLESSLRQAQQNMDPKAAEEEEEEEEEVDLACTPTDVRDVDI

The first assay has as its system MCF7. Briefly: Cell cycle arrest in human MCF7 cells assessed as accumulation at S phase at 10 uM after 24 hrs using propidium iodide staining based flow cytometric analysis (reference value: 12.92 +/- 1 %). The class given is functional. In general terms: In flow cytometry, cells or beads pass a laser one at a time.
As for `COc1cc(/C=C/C(=O)c2ccccc2O)ccc1OCCCCn1cc(COc2cc3c(cc2OC)C(=O)N2CCC[C@H]2C=N3)nn1`, the Activity amounted to 4.99%.

For the next assay, the system named is MCF7. Briefly: Cytotoxicity against human MCF7 cells assessed as reduction in cell viability at 4 uM after 24 hrs by MTT assay. The class given is functional, cell-based. In outline: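 MCF-7 cells were seeded at 10,000 per well and left overnight, then treated with 4 µM compound for 24 h. MTT was added for 2 h at 37 °C, formazan was solubilized in extraction buffer, and OD was read at 570 nm. Untreated cells served as control. Three independent experiments, SD.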
In general terms: Formazan colour is commonly taken as a measure of viable cells.
As to `COc1cc(/C=C/C(=O)c2ccccc2O)ccc1OCCCCn1cc(COc2cc3c(cc2OC)C(=O)N2CCC[C@H]2C=N3)nn1`, the outcome was Active.

The subject of the next assay is A2780. Briefly: Anticancer activity against human A2780 cells by SRB method. The class given is functional. The method in brief: (§1)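 Growth inhibition over a panel of human cancer lines (lung, ovarian, oral, colon, prostate, cervix, breast). Value is the 50% growth-inhibition concentration, reported as the mean ± standard error of the mean of three determinations.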
On the technique in general: Sulforhodamine B stains cellular protein and so reports cell mass.
The compound `COc1cc(/C=C/C(=O)c2ccccc2O)ccc1OCCCCn1cc(COc2cc3c(cc2OC)C(=O)N2CCC[C@H]2C=N3)nn1` showed a concentration for 50% growth inhibition (GI50) of 100 nM.

Another assay concerns MCF7. The assay can be described thus: Cell cycle arrest in human MCF7 cells assessed as accumulation at G2/M phase at 10 uM after 24 hrs using propidium iodide staining based flow cytometric analysis (reference value: 38.15 +/- 1.068 %). The assay is classed as functional.
Consider `COc1cc(/C=C/C(=O)c2ccccc2O)ccc1OCCCCn1cc(COc2cc3c(cc2OC)C(=O)N2CCC[C@H]2C=N3)nn1`, for which the Activity is 7.07%.

Test system in a further assay: not listed separately
Briefly: Anticancer activity against human Gurav cells by SRB method. The assay is classed as functional. The method in brief: as §1
As for `COc1cc(/C=C/C(=O)c2ccccc2O)ccc1OCCCCn1cc(COc2cc3c(cc2OC)C(=O)N2CCC[C@H]2C=N3)nn1`, halving of growth (GI50) required 120 nM.

Test system in a further assay: not listed separately
The assay can be described thus: Down regulation of NF-kappaB activity expressed in human MCF7 cells transfected with NF-kB SEAP plasmid at 4 uM after 24 hrs by chemiluminescence-based luminometric analysis. The assay is classed as cell-based. The method in brief:
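MCF-7 cells were transiently transfected with the NF-kB SEAP plasmid using lipofectamine 2000. After 24 h, cells were treated with 4 µM compound for 24 h. Lysates were assayed with a chemiluminescent reagent and read by luminometry and by 30 min X-ray film exposure. Transfected untreated cells served as control.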
As for `COc1cc(/C=C/C(=O)c2ccccc2O)ccc1OCCCCn1cc(COc2cc3c(cc2OC)C(=O)N2CCC[C@H]2C=N3)nn1`, the result was Active.

A further assay relates to MCF7. Briefly: Induction of cell cycle arrest at G1 phase in human MCF7 cells at 4 uM after 24 hrs using propidium iodide staining based flow cytometric analysis. The class given is functional. The method in brief:
(§2)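 MCF-7 cells were seeded at 5 × 10^5 per 60 mm dish and grown for 24 h, then exposed to 4 µM compound for 24 h. Cells were trypsinized, fixed in ice-cold 70% ethanol at 4 °C for 30 min and treated with 1 mg/ml RNase at 37 °C for 30 min. They were stained with propidium iodide/citrate/Triton X-100, and DNA content was read on 20,000 events by flow cytometry. Three independent repeats.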
For `COc1cc(/C=C/C(=O)c2ccccc2O)ccc1OCCCCn1cc(COc2cc3c(cc2OC)C(=O)N2CCC[C@H]2C=N3)nn1`, the result was Active.

Another assay deals with MCF7. Briefly: Cell cycle arrest in human MCF7 cells assessed as accumulation at G0 phase at 10 uM after 24 hrs using propidium iodide staining based flow cytometric analysis (reference value: 1.27 +/- 0.08 %). The assay is classed as functional.
`COc1cc(/C=C/C(=O)c2ccccc2O)ccc1OCCCCn1cc(COc2cc3c(cc2OC)C(=O)N2CCC[C@H]2C=N3)nn1`: the Activity is given as 10.79%.

Test system in another assay: not listed separately
Briefly: Anticancer activity against human DWD cells by SRB method. The assay is classed as functional. In outline: as §1
`COc1cc(/C=C/C(=O)c2ccccc2O)ccc1OCCCCn1cc(COc2cc3c(cc2OC)C(=O)N2CCC[C@H]2C=N3)nn1`: the 50% growth inhibitory concentration (GI50) is < 130 nM.

For the next assay, the system named is KB. The assay can be described thus: Anticancer activity against human KB cells by SRB method. The class given is functional. The method in brief:
as §1
On to `COc1cc(/C=C/C(=O)c2ccccc2O)ccc1OCCCCn1cc(COc2cc3c(cc2OC)C(=O)N2CCC[C@H]2C=N3)nn1`, for which the GI50 is 170 nM.

The test system of a further assay is A549. The assay can be described thus: Anticancer activity against human A549 cells by SRB method. The assay is classed as functional. In outline:
as §1
Consider `COc1cc(/C=C/C(=O)c2ccccc2O)ccc1OCCCCn1cc(COc2cc3c(cc2OC)C(=O)N2CCC[C@H]2C=N3)nn1`, for which the GI50 was < 160 nM.

The subject of another assay is PC-3. The assay can be described thus: Anticancer activity against human PC3 cells by SRB method. The assay is classed as functional. In outline: as §1
`COc1cc(/C=C/C(=O)c2ccccc2O)ccc1OCCCCn1cc(COc2cc3c(cc2OC)C(=O)N2CCC[C@H]2C=N3)nn1` yielded a GI50 of 130 nM.

In another assay the test system is MCF7. The assay can be described thus: Anticancer activity against human MCF7 cells by SRB method. The assay is classed as functional. The method in brief:
as §1
`COc1cc(/C=C/C(=O)c2ccccc2O)ccc1OCCCCn1cc(COc2cc3c(cc2OC)C(=O)N2CCC[C@H]2C=N3)nn1` yielded a GI50 of 140 nM.

The next assay relates to MCF7. The assay can be described thus: Cell cycle arrest in human MCF7 cells assessed as accumulation at G1 phase at 10 uM after 24 hrs using propidium iodide staining based flow cytometric analysis (reference value: 47.64 +/- 1.49 %). The assay is classed as functional.
In the case of `COc1cc(/C=C/C(=O)c2ccccc2O)ccc1OCCCCn1cc(COc2cc3c(cc2OC)C(=O)N2CCC[C@H]2C=N3)nn1`, the Activity worked out at 77.47%.

The next assay relates to HOP-62. Briefly: Anticancer activity against human HOP62 cells by SRB method. The assay is classed as functional. In outline:
as §1
`COc1cc(/C=C/C(=O)c2ccccc2O)ccc1OCCCCn1cc(COc2cc3c(cc2OC)C(=O)N2CCC[C@H]2C=N3)nn1` registered a GI50 of 160 nM.

The next assay has as its system SiHa. The assay can be described thus: Anticancer activity against human SiHa cells by SRB method. The assay is classed as functional. The method in brief:
as §1
For the compound `COc1cc(/C=C/C(=O)c2ccccc2O)ccc1OCCCCn1cc(COc2cc3c(cc2OC)C(=O)N2CCC[C@H]2C=N3)nn1`, the GI50 came to 140 nM.

Another assay concerns MCF7. The assay can be described thus: Induction of apoptosis in human MCF7 cells assessed as down regulation of Bcl-xL expression at 4 uM after 24 hrs by Western blot.
Consider `COc1cc(/C=C/C(=O)c2ccccc2O)ccc1OCCCCn1cc(COc2cc3c(cc2OC)C(=O)N2CCC[C@H]2C=N3)nn1`, for which the result was Active.

For another assay, the system named is MCF7. The assay can be described thus: Downregulation of cyclin D1 protein expression in human MCF7 cells at 4 uM after 24 hrs by Western blot analysis. The class given is functional, cell-based. The method in brief: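 MCF-7 cells at 80% confluency were treated with 4 µM compound for 24 h. Cells were lysed in RIPA buffer with protease inhibitors and protein was quantified by Bradford. 50 µg per lane was run on 12% SDS-PAGE and transferred to PVDF. Blots were probed overnight at 4 °C with rabbit polyclonal anti-cyclin D1, with β-actin as loading control, and detected by chemiluminescence.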
For the compound `COc1cc(/C=C/C(=O)c2ccccc2O)ccc1OCCCCn1cc(COc2cc3c(cc2OC)C(=O)N2CCC[C@H]2C=N3)nn1`, the outcome was Active.

Another assay relates to MCF7. The assay can be described thus: Cytotoxicity against human MCF7 cells assessed as reduction in cell viability at 2 uM after 24 hrs by MTT assay. The class given is functional, cell-based.
For the compound `COc1cc(/C=C/C(=O)c2ccccc2O)ccc1OCCCCn1cc(COc2cc3c(cc2OC)C(=O)N2CCC[C@H]2C=N3)nn1`, the result was inactive.

In a further assay the test system is ZR-75-1. The assay can be described thus: Anticancer activity against human ZR-75-1 cells by SRB method. The assay is classed as functional. The method in brief: as §1
For the compound `COc1cc(/C=C/C(=O)c2ccccc2O)ccc1OCCCCn1cc(COc2cc3c(cc2OC)C(=O)N2CCC[C@H]2C=N3)nn1`, the concentration for 50% growth inhibition (GI50) came to 150 nM.

In another assay the target is G1/S-specific cyclin-D1 (Homo sapiens) (UniProt P24385). The assay can be described thus: Down regulation of Cyclin D1 promoter activity expressed in human MCF7 cells co-transfected with luciferase gene at 4 uM after 24 hrs by luciferase reporter gene assay. The assay is classed as cell-based. The method in brief:
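MCF-7 cells were transfected for 24 h with the cyclin D1 promoter (−1745) luciferase construct, which contains an NF-kB site. Cells were then treated with 4 µM compound (final) for a further 24 h, and lysate luciferase was measured by luminometer. Untransfected cells served as negative control and transfected untreated cells as control.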
Regarding `COc1cc(/C=C/C(=O)c2ccccc2O)ccc1OCCCCn1cc(COc2cc3c(cc2OC)C(=O)N2CCC[C@H]2C=N3)nn1`, the result was Active.

Another assay relates to MCF7. The assay can be described thus: Induction of apoptosis in human MCF7 cells assessed as down regulation of Bcl2 expression at 4 uM after 24 hrs by ELISA. The assay is classed as functional, cell-based. In outline: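 MCF-7 cells were treated with 4 µM compound for 24 h. Lysates were added to Bcl2 antibody-coated wells, followed by biotinylated anti-human Bcl2 monoclonal antibody, and bound Bcl2 was detected with streptavidin-HRP (sandwich ELISA).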
Regarding `COc1cc(/C=C/C(=O)c2ccccc2O)ccc1OCCCCn1cc(COc2cc3c(cc2OC)C(=O)N2CCC[C@H]2C=N3)nn1`, the result was Active.

For a further assay, the system named is MCF7. The assay can be described thus: Cell cycle arrest in human MCF7 cells assessed as accumulation at G0/G1 phase at 4 uM after 24 hrs using propidium iodide staining based flow cytometric analysis. The class given is functional. In outline: as §2
For `COc1cc(/C=C/C(=O)c2ccccc2O)ccc1OCCCCn1cc(COc2cc3c(cc2OC)C(=O)N2CCC[C@H]2C=N3)nn1`, the Activity amounted to 89.1%.

For the origin of these results see ChEMBL document CHEMBL1821554, “Synthesis and anticancer activity of chalcone-pyrrolobenzodiazepine conjugates linked via 1,2,3-triazole ring side-armed with alkane spacers” (2011).
